Screening results as filed in PubChem BioAssay.
MrgX1 antag: antagonists of human MrgX1 receptor, primary screen, HEK293 cells, Fluo-4 calcium flux. Mas-related G-protein coupled receptor member X1 (Homo sapiens), Q96LB2. BAM8-22 antagonism; active compounds read low. B-score at 10 µM. 310,000 compounds, 1.3% hits;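 active means calcium-response B-score plate-corrected more than 3 library SD below zero, starting fluorescence within 5 deviations, no agonist response on first addition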;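 further: peak minus trough fluorescence over baseline after final BAM8-22 challenge near maximal dose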
Target sequence (Q96LB2 whole entry, looked up): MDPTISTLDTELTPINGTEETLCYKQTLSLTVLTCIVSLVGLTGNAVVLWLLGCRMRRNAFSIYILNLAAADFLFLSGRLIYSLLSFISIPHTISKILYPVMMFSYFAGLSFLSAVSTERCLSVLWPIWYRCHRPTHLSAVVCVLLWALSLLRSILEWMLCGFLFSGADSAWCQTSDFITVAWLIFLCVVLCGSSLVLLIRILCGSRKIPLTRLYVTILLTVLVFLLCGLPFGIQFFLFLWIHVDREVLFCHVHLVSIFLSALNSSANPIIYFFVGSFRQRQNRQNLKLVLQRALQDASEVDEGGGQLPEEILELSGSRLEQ
PHOSPHO1 inh: PubChem AID 1565. inhibition, % at 13.3 µM. Phosphoethanolamine/phosphocholine phosphatase (Homo sapiens), Q8TCT1. recombinant PHOSPHO1, absorbance phosphatase assay. 290,000 compounds, 1.1% hits; in the data active means inhibition above about 60%
Target sequence (Q8TCT1 whole entry, looked up): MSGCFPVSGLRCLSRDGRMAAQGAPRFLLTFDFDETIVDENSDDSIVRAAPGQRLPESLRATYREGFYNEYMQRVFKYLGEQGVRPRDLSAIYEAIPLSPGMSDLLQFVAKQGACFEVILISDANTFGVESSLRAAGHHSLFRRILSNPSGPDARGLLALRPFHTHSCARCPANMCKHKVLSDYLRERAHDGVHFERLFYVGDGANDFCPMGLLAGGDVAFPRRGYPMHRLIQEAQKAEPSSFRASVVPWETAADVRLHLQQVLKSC
MrgX1 ag: agonists of human MrgX1 receptor, primary screen, HEK293 cells, Fluo-4 calcium flux. B-score at 10 µM. Fluo-4 calcium fluorescence, agonist mode; active compounds read high. AID 588627, 2011. 310,000 compounds, 0.44% hits. Mas-related G-protein coupled receptor member X1 (Homo sapiens), Q96LB2;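 active means calcium response B-score plate-corrected fluorescence ratio at least 3 library SD, with starting fluorescence B-score inside 5 SD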
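System: HEK293 cells stably expressing human MrgX1 receptor; Dosing: test compound in the initial addition of three; Schedule: overnight plating, then 30 min 37 °C plus 30 min room-temperature dye loading; Detection: kinetic calcium dye fluorescence, Fluo-4 NW; Controls: per-plate positive and negative controls for Z′ factor.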
MrgX1 allo act: positive allosteric modulators of MrgX1, primary screen, HEK293 cells, Fluo-4 calcium flux. Mas-related G-protein coupled receptor member X1 (Homo sapiens), Q96LB2. FDSS; active compounds read high. B-score at 10 µM. 310,000 compounds, 0.63% hits;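 active means plate-corrected calcium response at least 3 library SD above typical, normal starting fluorescence, not activating the receptor alone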;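 further: compound read alongside a low EC10 to EC30 dose of BAM8-22 agonist; peak minus trough fluorescence over baseline measured at the second addition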
RGS4 block: RGS4 inhibitors, primary screen, cell-based, HEK293 M3R inducible RGS4, calcium flux | 310,000 compounds, 0.45% hits | Fluo-4 calcium flux; active compounds read high; triggered by carbachol at its EC20 | Regulator of G-protein signaling 4 (Homo sapiens), P49798 | B-score at 10 µM;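 active means B-score, a plate-corrected calcium signal, over three deviations above library mean, with baseline fluorescence within five deviations of library mean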;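 further: RGS4 expression induced by doxycycline in cells with stable M3 receptor; B-score is computed from the integrated fluorescence ratio over baseline after carbachol; higher B-score means a larger calcium signal and so more RGS4 inhibition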
Target sequence (P49798 whole entry, looked up): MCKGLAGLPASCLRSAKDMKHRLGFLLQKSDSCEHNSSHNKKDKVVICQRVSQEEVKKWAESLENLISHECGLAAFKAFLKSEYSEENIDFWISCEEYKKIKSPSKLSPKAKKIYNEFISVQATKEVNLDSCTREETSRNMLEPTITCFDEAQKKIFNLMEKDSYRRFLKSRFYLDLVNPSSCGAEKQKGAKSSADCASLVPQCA
RGS4 act: RGS4 potentiators or activators, primary screen, cell-based, HEK293 M3R inducible RGS4, calcium flux | carbachol calcium flux Fluo4; active compounds read low | B-score at 10 µM | 310,000 compounds, 0.92% hits;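 active means B-score of the integrated calcium signal more than 4 SD below the library mean, with starting fluorescence not abnormally high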;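 further: negative B-score means reduced calcium response which marks RGS4 activation or potentiation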
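Assay system: HEK293 FlpIn-TREx cells, stable M3R, doxycycline-inducible RGS4 / Probe or stimulus: carbachol, ECmax concentration / Times: overnight RGS4 induction, 30 min dye load 37 °C, 20 min compound RT / Signal: kinetic calcium fluorescence imaging with Fluo4-AM dye, 2 µM / Measure: Agonist-evoked peak-minus-minimum fluorescence over baseline, integrated ratio, B score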
MrgX1 ant reconf: MrgX1 receptor antagonists, duplicate retest, confirmation, HEK293 cells, Fluo-4 calcium flux | shares compounds with MrgX1 antag | 2,300 compounds, 19% hits | AID 602420, 2012 | BAM8-22 calcium flux; active compounds read low | remaining BAM8-22 calcium response % of control (active compounds read low), % at 10 µM;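 active means remaining agonist calcium response no higher than 100% minus 3 SD of agonist-only control wells, with starting fluorescence near control levels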;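 further: agonist BAM8-22 given at a near maximal EC90 to ECmax level; peak minus minimum fluorescence divided by baseline after agonist addition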
HEK293 Ca flux: nonspecific calcium signal in parental HEK293, confirmation, counter-screen for MrgX1 antagonist project, parental HEK293 cells, Fluo-4 calcium flux; shares compounds with MrgX1 antag; Fluo-4 calcium fluorescence, FDSS; fluorescence ratio F(max-min)/F0 at 10 µM; 4,000 compounds, 2% hits; AID 624111, 2012;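 active means duplicate-averaged calcium fluorescence ratio at least three times the standard deviation of buffer wells, a nonspecific response in parental cells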
HEK293 Ca counter: calcium response in parental HEK293 cells, primary screen, counter-screen for MrgX1 allosteric activator project, cell-based, Fluo-4 calcium flux, duplicate; shares compounds with MrgX1 antag; Fluo-4 fluorescence ratio; active compounds read high; fluorescence ratio F(max-min)/F0 at 10 µM; 4,000 compounds, 0.4% hits; AID 624114, 2012;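 active means calcium fluorescence ratio, averaged over duplicates, at least 3 SD of the buffer-well ratio, meaning a nonspecific response in receptor-free cells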;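 further: untransfected parental HEK293 lacking MrgX1 used as counterscreen for MrgX1 allosteric activators; fluorescence change taken during the second addition on a kinetic imager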
HEK293 Ca cntr2: calcium response in parental HEK293 cells, primary screen, counter-screen for MrgX1 agonist project, cell-based, Fluo-4 calcium flux, duplicate, agonist mode | shares compounds with MrgX1 antag | Fluo-4 calcium fluorescence (FDSS); active compounds read high | fluorescence ratio F(max-min)/F0 at 10 µM | 4,000 compounds, 8.7% hits | AID 624115, 2012;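 active means calcium fluorescence ratio at least three times the spread of buffer wells, meaning a non-specific response in parental cells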
Numbers stand for hits. Compounds with a hit are over-represented: about 4.5% of the library has one in this group of screens.

How did O=C(c1cc(COc2cccc3cnccc23)on1)N1CCC(c2ccccc2Cl)C1 (stereo not drawn) do in these assays?
MrgX1 antag: -4.56; PHOSPHO1 inh: inactive; MrgX1 ag: inactive; MrgX1 allo act: inactive; RGS4 block: inactive; RGS4 act: inactive; MrgX1 ant reconf: inactive; HEK293 Ca flux: inactive; HEK293 Ca counter: inactive; HEK293 Ca cntr2: inactive

What do the screens show for `Cc1ccc2c(c1)CCCN2S(=O)(=O)c1cccc(C(=O)Nc2ccccc2C(=O)O)c1`?
MrgX1 antag: -6.67; PHOSPHO1 inh: inactive; MrgX1 ag: inactive; MrgX1 allo act: inactive; RGS4 block: inactive; RGS4 act: inactive; MrgX1 ant reconf: 66.9%; HEK293 Ca flux: inactive; HEK293 Ca counter: inactive; HEK293 Ca cntr2: inactive

Results for CN(CC(=O)Nc1c(Cl)cccc1Cl)C(=O)c1ccc2nc[nH]c2c1 ?
MrgX1 antag: -7.14; MrgX1 ag: inactive; MrgX1 allo act: inactive; RGS4 block: inactive; RGS4 act: inactive; MrgX1 ant reconf: 73.5%; HEK293 Ca flux: inactive; HEK293 Ca counter: inactive; HEK293 Ca cntr2: inactive

Results for Cc1nn(C)c(-c2n[nH]c(=S)n2-c2ccccc2)c1Cl ?
MrgX1 antag: -4.75; PHOSPHO1 inh: inactive; MrgX1 ag: inactive; MrgX1 allo act: inactive; RGS4 block: inactive; RGS4 act: inactive; MrgX1 ant reconf: inactive; HEK293 Ca flux: inactive; HEK293 Ca counter: inactive; HEK293 Ca cntr2: inactive

How did COc1ccc(-c2nc3ccccc3nc2-c2ccccc2)cc1OC do in these assays?
MrgX1 antag: inactive; PHOSPHO1 inh: inactive; MrgX1 ag: inactive; MrgX1 allo act: inactive; RGS4 block: inactive; RGS4 act: inactive

What do the screens show for `Cc1ccc(C(=O)Nc2ccc3c(c2)C(=O)N(C)C3=O)c(C)c1`?
MrgX1 antag: -6.8; PHOSPHO1 inh: inactive; MrgX1 ag: inactive; MrgX1 allo act: inactive; RGS4 block: inactive; RGS4 act: inactive; MrgX1 ant reconf: inactive; HEK293 Ca flux: inactive; HEK293 Ca counter: inactive; HEK293 Ca cntr2: inactive

What do the screens show for `CCN1C(=O)C(CC(=O)NCc2ccc(Cl)cc2)N(CC)C1=O` (stereo not drawn)?
MrgX1 antag: -5.09; PHOSPHO1 inh: inactive; MrgX1 ag: inactive; MrgX1 allo act: inactive; RGS4 block: inactive; RGS4 act: inactive; MrgX1 ant reconf: inactive; HEK293 Ca flux: inactive; HEK293 Ca counter: inactive; HEK293 Ca cntr2: inactive

How did CCn1ncc([N+](=O)[O-])c1C(=O)NC1CCCCC1 do in these assays?
MrgX1 antag: inactive; PHOSPHO1 inh: inactive; MrgX1 ag: inactive; MrgX1 allo act: inactive; RGS4 block: inactive; RGS4 act: inactive

How did CCOc1ccc(C(=O)OCC(=O)Nc2ccc(SC(F)F)cc2)cc1OCC do in these assays?
MrgX1 antag: inactive; PHOSPHO1 inh: inactive; MrgX1 ag: inactive; MrgX1 allo act: inactive; RGS4 block: inactive; RGS4 act: inactive

Results for c1ccc2c(c1)[nH]c1c(N3CCC4(CC3)OCCO4)ncnc12 ?
MrgX1 antag: inactive; PHOSPHO1 inh: inactive; MrgX1 ag: inactive; MrgX1 allo act: inactive; RGS4 block: inactive; RGS4 act: inactive

What do the screens show for `CCOc1ccc(NS(=O)(=O)c2cc(NC(=O)c3ccc(C)cc3)ccc2Cl)cc1`?
MrgX1 antag: inactive; PHOSPHO1 inh: inactive; MrgX1 ag: inactive; MrgX1 allo act: inactive; RGS4 block: inactive; RGS4 act: inactive

What do the screens show for `CC1=C(C(N)=O)C(c2cccc(O)c2)n2nc(CCCO)nc2N1` (stereo not drawn)?
MrgX1 antag: -4.71; PHOSPHO1 inh: inactive; MrgX1 ag: inactive; MrgX1 allo act: inactive; RGS4 block: inactive; RGS4 act: inactive; MrgX1 ant reconf: inactive; HEK293 Ca flux: inactive; HEK293 Ca counter: inactive; HEK293 Ca cntr2: inactive

What do the screens show for `CCn1cc(CN2CCc3c([nH]c4ccccc34)C2c2cccc(OC)c2OC)c(C)n1` (stereo not drawn)?
MrgX1 antag: -5.4; PHOSPHO1 inh: inactive; MrgX1 ag: inactive; MrgX1 allo act: inactive; RGS4 block: inactive; RGS4 act: inactive; MrgX1 ant reconf: inactive; HEK293 Ca flux: inactive; HEK293 Ca counter: inactive; HEK293 Ca cntr2: inactive

How did CCc1nc2ccccc2n1CCC(C)C do in these assays?
MrgX1 antag: -6.3; PHOSPHO1 inh: inactive; MrgX1 ag: inactive; MrgX1 allo act: inactive; RGS4 block: inactive; RGS4 act: inactive; MrgX1 ant reconf: inactive; HEK293 Ca flux: inactive; HEK293 Ca counter: inactive; HEK293 Ca cntr2: inactive

Results for CCCCN(C(=O)c1cccc(S(=O)(=O)N2CCN(C)CC2)c1)c1c(N)n(CCC)c(=O)[nH]c1=O ?
MrgX1 antag: -15; MrgX1 ag: inactive; MrgX1 allo act: inactive; RGS4 block: inactive; RGS4 act: inactive; MrgX1 ant reconf: inactive; HEK293 Ca flux: inactive; HEK293 Ca counter: inactive; HEK293 Ca cntr2: inactive

How did O=C(Nc1ccc(N2CCOCC2)cc1)c1ccc2nc(-c3ccco3)c(-c3ccco3)nc2c1 do in these assays?
MrgX1 antag: inactive; PHOSPHO1 inh: inactive; MrgX1 ag: inactive; MrgX1 allo act: inactive; RGS4 block: inactive; RGS4 act: inactive

How did CC1CCCCN1C(=O)CSc1nnc(-c2ccco2)n1CC1CCCO1 (stereo not drawn) do in these assays?
MrgX1 antag: -7; PHOSPHO1 inh: inactive; MrgX1 ag: inactive; MrgX1 allo act: inactive; RGS4 block: inactive; RGS4 act: inactive; MrgX1 ant reconf: inactive; HEK293 Ca flux: inactive; HEK293 Ca counter: inactive; HEK293 Ca cntr2: inactive

Results for CCN(CC(=O)Nc1ccc(NC(C)=O)cc1)C(=O)c1ccc2ccccc2c1 ?
MrgX1 antag: -5.1; MrgX1 ag: inactive; MrgX1 allo act: inactive; RGS4 block: inactive; RGS4 act: inactive; MrgX1 ant reconf: inactive; HEK293 Ca flux: inactive; HEK293 Ca counter: inactive; HEK293 Ca cntr2: inactive

Results for COc1ccc(C(=O)O)cc1S(=O)(=O)Nc1ccccc1-c1ccccc1 ?
MrgX1 antag: inactive; PHOSPHO1 inh: inactive; MrgX1 ag: inactive; MrgX1 allo act: inactive; RGS4 block: inactive; RGS4 act: inactive

How did NS(=O)(=O)c1ccc(NC(=O)/C=C/c2ccc(S(=O)(=O)NCc3ccco3)cc2)cc1 do in these assays?
MrgX1 antag: inactive; PHOSPHO1 inh: inactive; MrgX1 ag: inactive; MrgX1 allo act: inactive; RGS4 block: inactive; RGS4 act: inactive
